# From PubChem BioAssay
# Only some compounds are listed: those with a hit (about 3.5% of all), similar ones and a draw of the others.
# RGS4 block – human RGS4 inhibition; HEK293 M3R/RGS4 inducible, Fluo-4 calcium flux; active compounds read high; triggered by carbachol at its EC20; B-score at 10 µM; 310,000 tested, 0.45% active; AID 463165;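 active means B-score, a plate-corrected calcium signal, over three deviations above library mean, with baseline fluorescence within five deviations of library mean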;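 further: RGS4 expression induced by doxycycline in cells with stable M3 receptor; B-score is computed from the integrated fluorescence ratio over baseline after carbachol; higher B-score means a larger calcium signal and so more RGS4 inhibition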
# Target sequence (P49798 whole entry, looked up): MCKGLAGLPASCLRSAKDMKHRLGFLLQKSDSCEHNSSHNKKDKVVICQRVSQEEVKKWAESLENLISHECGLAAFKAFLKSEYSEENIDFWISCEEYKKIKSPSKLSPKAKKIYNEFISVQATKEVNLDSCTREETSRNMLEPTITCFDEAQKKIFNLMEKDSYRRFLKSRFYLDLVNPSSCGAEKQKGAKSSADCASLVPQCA
# RGS4 pot – potentiators or activators of RGS4 | AID 463111 | 310,000 tested, 0.92% active | HEK293 M3R/inducible RGS4, carbachol calcium flux Fluo4; active compounds read low | B-score at 10 µM;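 active means B-score of the integrated calcium signal more than 4 SD below the library mean, with starting fluorescence not abnormally high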;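 further: negative B-score means reduced calcium response which marks RGS4 activation or potentiation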
#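 System: HEK293 FlpIn-TREx cells, stable M3R, doxycycline-inducible RGS4. Timing: overnight RGS4 induction, 30 min dye load 37 °C, 20 min compound RT. Also added: carbachol, ECmax concentration. Measured by: Fluo4 fluorescence kinetic imaging of calcium. Evaluation: integrated calcium ratio converted to B score.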
# MrgX1 ag – activates human MrgX1 receptor signaling; Q96LB2; MrgX1-HEK293 cells, Fluo-4 calcium fluorescence, agonist mode; active compounds read high; B-score at 10 µM; 310,000 tested, 0.44% active; AID 588627;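 active means calcium response B-score plate-corrected fluorescence ratio at least 3 library SD, with starting fluorescence B-score inside 5 SD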
# Target sequence (Q96LB2 whole entry, looked up): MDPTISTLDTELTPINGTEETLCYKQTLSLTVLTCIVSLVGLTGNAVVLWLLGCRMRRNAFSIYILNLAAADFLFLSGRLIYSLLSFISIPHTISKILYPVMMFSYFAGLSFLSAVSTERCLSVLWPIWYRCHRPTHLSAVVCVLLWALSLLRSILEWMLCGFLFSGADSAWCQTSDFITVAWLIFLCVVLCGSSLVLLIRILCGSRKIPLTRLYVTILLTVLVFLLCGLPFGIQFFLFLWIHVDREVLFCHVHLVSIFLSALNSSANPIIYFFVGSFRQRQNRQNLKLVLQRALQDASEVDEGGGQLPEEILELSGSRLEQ
#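 Material: MrgX1-expressing HEK293 cells / Dosing: compound as first of three additions / Incubation: overnight seeding, then 1 h dark dye loading / Signal: Fluo-4 NW calcium fluorescence / Evaluation: B-scored fluorescence response ratio / Benchmarks: positive and negative control wells on each plate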
# MrgX1 antag – human MrgX1 receptor antagonism, primary screen | MRGX1-HEK293 calcium flux, Fluo-4, BAM8-22 antagonism; active compounds read low | B-score at 10 µM | AID 588676 | 310,000 tested, 1.3% active;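 active means calcium-response B-score plate-corrected more than 3 library SD below zero, starting fluorescence within 5 deviations, no agonist response on first addition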;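 further: peak minus trough fluorescence over baseline after final BAM8-22 challenge near maximal dose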
# MrgX1 PAM – allosterically activates human MrgX1 receptor signaling; Q96LB2; MrgX1-HEK293, Fluo-4 calcium flux, FDSS; active compounds read high; B-score at 10 µM; 310,000 tested, 0.63% active;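 active means plate-corrected calcium response at least 3 library SD above typical, normal starting fluorescence, not activating the receptor alone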;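 further: compound read alongside a low EC10 to EC30 dose of BAM8-22 agonist; peak minus trough fluorescence over baseline measured at the second addition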
# MrgX1 ant reconf – confirmation of human MrgX1 receptor antagonists | shares compounds with MrgX1 antag | MrgX1-HEK293, BAM8-22 calcium flux, Fluo-4; active compounds read low | remaining BAM8-22 calcium response % of control (active compounds read low), % at 10 µM | 2,300 tested, 19% active | AID 602420;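 active means remaining agonist calcium response no higher than 100% minus 3 SD of agonist-only control wells, with starting fluorescence near control levels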;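 further: agonist BAM8-22 given at a near maximal EC90 to ECmax level; peak minus minimum fluorescence divided by baseline after agonist addition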
# HEK293 Ca flux – activity in parental HEK293 cells lacking MrgX1; shares compounds with MrgX1 antag; Fluo-4 calcium fluorescence, FDSS; fluorescence ratio F(max-min)/F0 at 10 µM; 4,000 tested, 2% active;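 active means duplicate-averaged calcium fluorescence ratio at least three times the standard deviation of buffer wells, a nonspecific response in parental cells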
# HEK293 Ca counter – activity in parental HEK293 cells without MrgX1 | fluorescence ratio F(max-min)/F0 at 10 µM | 4,000 tested, 0.4% active | shares compounds with MrgX1 antag | parental HEK293 calcium flux, Fluo-4 fluorescence ratio; active compounds read high;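 active means calcium fluorescence ratio, averaged over duplicates, at least 3 SD of the buffer-well ratio, meaning a nonspecific response in receptor-free cells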;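 further: untransfected parental HEK293 lacking MrgX1 used as counterscreen for MrgX1 allosteric activators; fluorescence change taken during the second addition on a kinetic imager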
# HEK293 Ca cntr2 – MrgX1 activator counter-screen hit in parental HEK293 cells; shares compounds with MrgX1 antag; Fluo-4 calcium fluorescence (FDSS); active compounds read high; fluorescence ratio F(max-min)/F0 at 10 µM; 4,000 tested, 8.7% active; AID 624115;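 active means calcium fluorescence ratio at least three times the spread of buffer wells, meaning a non-specific response in parental cells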
# Numbers without * were called inactive; i = inactive; / = no result given.
SMILES,RGS4 block,RGS4 pot,MrgX1 ag,MrgX1 antag,MrgX1 PAM,MrgX1 ant reconf,HEK293 Ca flux,HEK293 Ca counter,HEK293 Ca cntr2
C=CCNC(=O)CSc1nc2sccc2c(=O)n1-c1ccccc1,i,i,i,-5.09*,i,i,i,i,i
Cc1nn(-c2cc(N(S(C)(=O)=O)S(C)(=O)=O)c(Cl)cc2Cl)c(=O)n1C,i,i,i,i,i,/,/,/,/
COc1ccc(CC(=O)Nc2ccc(-c3nnc(-c4ccccc4)o3)cc2)cc1OC,i,i,i,i,i,/,/,/,/
CCN(CC(=O)Nc1c(F)cccc1F)C(=O)COc1cccc2c1OC(C)(C)C2,i,i,i,-5.44*,i,i,i,i,i
O=C(C1=C(O)C(=O)N(c2ncccn2)C1c1cccc(Cl)c1)c1ccco1 (stereo not given),i,i,i,i,i,/,/,/,/
CNC(=O)COC(=O)c1nc(-n2nc(C)cc2C)ccc1Cl,i,i,i,-6.77*,i,i,i,i,i
CCOC(=O)C1CCCN(S(=O)(=O)c2nc3nc(C)cc(C)n3n2)C1 (stereo not given),i,i,i,-5.8*,i,i,i,i,i
CC(C)(C)N(Cc1ccccc1)C(=O)COC(=O)CSc1ccc([N+](=O)[O-])cc1,i,i,i,-9.9*,i,i,i,i,i
CN(CC(=O)Nc1cccc(C#N)c1)Cc1ccc(Cl)cc1,i,i,i,i,i,/,/,/,/
Cn1c(=O)c(=O)n(C)c2cc(N3CCOCC3)c(NS(=O)(=O)c3ccc(F)c(Cl)c3)cc21,i,i,i,i,i,/,/,/,/
O=C(COC(=O)C1CCN(c2ccc(C(F)(F)F)cn2)CC1)NCc1ccc(F)cc1,i,i,i,i,i,/,/,/,/
c1ccc(CN2CCN(c3ncnc4c3[nH]c3ccccc34)CC2)cc1,i,i,i,-6.07*,i,53.1%*,i,i,i
COc1ccc(CNC(=O)CSc2nc3cccnc3s2)cc1,i,i,i,i,i,/,/,/,/
CCn1cc(CNC(=O)c2c(-c3c(Cl)cccc3Cl)noc2C)c(C)n1,i,i,i,i,i,/,/,/,/
COc1ccccc1C(=O)Nc1ccccc1SC(=O)c1ccccc1OC,i,i,i,i,i,/,/,/,/
CCC(=O)N1CCN(c2ccccc2NC(=O)COc2ccc(C(C)C)cc2)CC1,i,i,i,i,i,/,/,/,/
Cc1ccc(C)c(C(=O)COC(=O)c2ccccc2N2C(=O)C3C4CCC(C4)C3C2=O)c1 (stereo not given),i,i,i,-6*,i,i,i,i,i
CCOC(=O)c1cnc(-c2ccccc2)nc1N(C)C,i,i,i,i,i,/,/,/,/
Cc1ccc(-c2cc(C(=O)NC3=NCCS3)c3ccccc3n2)cc1C,i,i,i,-4.92*,i,i,i,i,i
COc1ccc(Nc2nc(N)nc(CSc3nccn3C)n2)cc1,i,i,i,-4.88*,i,i,i,i,i
c1ccc(SCCN2CCN(c3ccccc3)CC2)cc1,i,i,i,i,i,/,/,/,/
CCN1CCCC1CNC(=O)c1cc(NC(C)=O)c(N(C)C)cc1OC (stereo not given),i,i,i,-6.5*,i,i,i,i,i
N#Cc1c2n(cnc1=O)CCCCC2,i,i,i,-4.94*,i,i,i,i,i
Cc1cccc2cc3c(N)c(C(=O)N4CCOCC4)sc3nc12,i,i,i,-5.14*,i,i,i,i,48.3*
COc1ccccc1NC(=O)CSc1nc(N)cc(N)n1,i,i,i,-5.54*,i,i,i,i,i
SMILES,RGS4 block,RGS4 pot,MrgX1 ag,MrgX1 antag,MrgX1 PAM,MrgX1 ant reconf,HEK293 Ca flux,HEK293 Ca counter,HEK293 Ca cntr2
Cc1ccc(S(=O)(=O)N2CCC(C(=O)OCC(=O)N(C)C3CCCCC3)CC2)cc1C,i,i,i,i,i,/,/,/,/
COc1ccc(C=O)cc1Cn1cnc2c(cnn2C)c1=O,i,i,i,i,i,/,/,/,/
CC1CCC2(CC1)NC(=O)N(CC(=O)Nc1ccc(N3CCOCC3)cc1)C2=O (stereo not given),i,i,i,-4.68*,i,83.5%*,i,i,i
O=C(O)CCCC(=O)Nc1ccccc1C(=O)N1CCCC1,i,i,i,-5.49*,i,i,i,i,i
O=C(NCC1CCCN(Cc2ccc3nonc3c2)C1)c1cccc(C(F)(F)F)c1 (stereo not given),i,i,i,i,i,/,/,/,/
CN(C(=O)c1cccs1)c1ccccc1C(=O)O,i,i,i,-5.72*,i,i,i,i,i
CN(C(=O)c1cccc(Br)c1)C1CCS(=O)(=O)C1 (stereo not given),i,i,i,-4.54*,i,i,i,i,i
Cc1ccc(NC(=S)NCCc2ccc(F)cc2)c(C)c1,i,i,i,-6.15*,i,i,i,i,i
Cc1ccc(NS(=O)(=O)c2ccc(OCC(N)=O)cc2)cc1,i,i,i,-9.4*,i,i,i,i,i
CCN1CCN(C(=O)c2ccc3c(c2)N(Cc2ccccc2F)C(=O)c2ccccc2S3(=O)=O)CC1,i,i,i,i,i,/,/,/,/
O=C(Nc1ccc(Cl)c(Cl)c1)Nc1ccccc1NS(=O)(=O)c1cccs1,i,i,i,-7.26*,i,73.9%*,i,i,i
O=S(=O)(CCSc1nc2ccccc2o1)c1nc2ccccc2s1,i,i,i,i,i,/,/,/,/
COc1cccc(NC(=O)Nc2ccc3c(c2)N(C)C(=O)CS3)c1,i,i,i,-7.29*,i,42.0%*,i,i,i
COc1cccc(/C=C/C(=O)Nc2ccc3nc4n(c(=O)c3c2)CCCC4)c1OC,i,i,i,i,i,/,/,/,/
O=C(N/N=C/c1ccc(O)cc1)c1csc2c1CCCC2,i,i,i,i,i,/,/,/,/
CC(C)(CO)NC(=O)Nc1ccc(Cl)c(Cl)c1,i,i,i,-7.71*,i,i,i,i,i
